Active and inactive are the calls of the source.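 How the source made its calls: active means inhibition above 50% of the malaria lysate aminopeptidase activity; inactive means inhibition of 50% or less.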
Molecular target: Aspartyl aminopeptidase (Plasmodium falciparum (isolate 3D7)) (UniProt Q8I2J3)
Assay: PfM18AAP inhibition in parasite lysate, late-stage follow-up, cell lysate, fluorescence, malaria cell lysate, powder samples (AID 492975)
Details: P. falciparum lysate, H-Glu-NHMec fluorogenic substrate; at 5 µM; active compounds read high
Method in brief: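 medium = Tris-HCl 25 mM, pH 7.5 | assay system = Plasmodium falciparum cell lysate with native PfM18 aspartyl aminopeptidase | signal = Per-minute kinetic AMC fluorescence, ex 370 nm, em 460 nm | controls = uninhibited lysate wells as high, lysate-free wells as background | timing = 10 min pre-incubation, 30 min reading | probe or stimulus = 50 µM H-Glu-NHMec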

Aspartyl aminopeptidase (Plasmodium falciparum (isolate 3D7)), sequence (Q8I2J3 whole entry, looked up): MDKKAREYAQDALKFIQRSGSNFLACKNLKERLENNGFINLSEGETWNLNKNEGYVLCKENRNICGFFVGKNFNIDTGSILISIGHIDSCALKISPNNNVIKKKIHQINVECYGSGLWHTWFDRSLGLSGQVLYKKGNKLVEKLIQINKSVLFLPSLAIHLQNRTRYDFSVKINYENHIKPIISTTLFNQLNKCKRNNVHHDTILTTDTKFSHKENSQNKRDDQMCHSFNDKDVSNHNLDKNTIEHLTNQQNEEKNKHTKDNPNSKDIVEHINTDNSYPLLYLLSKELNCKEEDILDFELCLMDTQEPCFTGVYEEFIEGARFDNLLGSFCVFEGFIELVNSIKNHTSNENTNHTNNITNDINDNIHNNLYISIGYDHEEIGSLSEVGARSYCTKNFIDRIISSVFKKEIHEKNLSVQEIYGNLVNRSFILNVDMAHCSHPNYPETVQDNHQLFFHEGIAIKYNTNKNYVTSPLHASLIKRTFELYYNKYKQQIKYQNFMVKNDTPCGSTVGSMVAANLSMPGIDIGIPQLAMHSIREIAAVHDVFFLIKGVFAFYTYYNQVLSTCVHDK

| Structure (SMILES) | inhibition |
| --- | --- |
| Cc1ccc(Cl)cc1NC(=S)Nn1cnnc1 | 16% (inactive) |
| O=C(Nc1ccc(Cl)c(Cl)c1)Nn1cnnc1 | 84% |
| Cc1ccc([N+](=O)[O-])cc1-c1[nH]c(-c2ccc(O)c(O)c2)nc1-c1ccccc1 | 92% |
| COc1cccc(-c2cc(C(=O)Nn3cnnc3)c3ccccc3n2)c1 | 0% (inactive) |
| O=C(CSc1ncn[nH]1)OCN1C(=O)c2ccccc2C1=O | 49% (inactive) |
| O=C(NC(=S)Nn1cnnc1)c1ccccc1Br | 14% (inactive) |
| NCCc1ccc(O)c(O)c1 | 70% |
| OC(Cn1cnnc1)c1ccccc1 (stereo not given) | 12% (inactive) |
| O=c1c(O)c(-c2ccc(O)c(O)c2)oc2cc(O)cc(O)c12 | 80% |
| O=C(CNC(=O)c1ccccc1)NCCc1ccc(O)c(O)c1 | 94% |
| O=C(Nn1cnnc1)c1csc2ccccc12 | 5% (inactive) |
| O=C(O)c1cn[nH]c1-n1cnnn1 | 7% (inactive) |
| Cc1cc(C)n2c(=S)[nH]nc2n1 | 74% |
| Cc1ccc(NC(=S)Nn2cnnc2)c(C)c1 | 7% (inactive) |
| CCC(C)c1ccc(O)c(N)c1 (stereo not given) | 95% |
| Cc1ccc(-n2c(O)c(/C=N/n3cnnc3)c3ccccc3c2=O)cc1 | 12% (inactive) |
| O=c1[nH]c(=S)[nH]c(O)c1/C=C1\C=c2ccccc2=N1 | 41% (inactive) |
| Cc1cccc(NC(=S)Nn2cnnc2)c1C | 12% (inactive) |
| COc1ccc(Cl)cc1NC(=O)Nn1cnnc1 | 21% (inactive) |
| CC1=NNC(=O)/C1=C\c1cn(-c2ccccc2)nc1-c1ccc(F)cc1 | 68% |

| Structure (SMILES) | inhibition |
| --- | --- |
| CCc1ccccc1NC(=S)Nn1cnnc1 | 14% (inactive) |
| Cc1cc(C)cc(C(=O)n2cnnc2N)c1 | 11% (inactive) |
| CC(C)n1c(SCC(=O)Nc2nncs2)nnc1-c1ccco1 | 11% (inactive) |
| Cc1cc(=O)[nH]c(SCC(=O)c2ccc(O)c(O)c2)n1 | 61% |
| Nc1nncn1C(=O)CCCOc1ccc(Cl)cc1Cl | 3% (inactive) |
| Oc1ccc(-c2cn3ccccc3n2)cc1O | 94% |
| COc1cccc2c(SCC(=O)N/N=C/c3ccc(O)c(O)c3)cc(C)nc12 | 80% |
| Oc1ccc(-c2csc(-c3cccnc3)n2)cc1O | 99% |
| O=C(Nc1ccc(Br)cc1Cl)Nn1cnnc1 | 28% (inactive) |
| Cc1c(Cl)cccc1NC(=O)Nn1cnnc1 | 10% (inactive) |
| Oc1ccc(-c2csc(-c3ccccc3)n2)cc1O | 94% |
| O=c1c2c([N+](=O)[O-])cc([N+](=O)[O-])cc2sn1Cc1ccccc1 | 94% |
| COc1ccc2nc(C)cc(SCC(=O)N/N=C/c3ccc(O)c(O)c3)c2c1 | 83% |
| COc1ccc(C(=O)n2cnnc2N)cc1 | 12% (inactive) |
| Oc1ccc(/C=C/c2cc(O)cc(O)c2)cc1 | 66% |
| Cc1nc(-c2ccc(O)c(O)c2)cs1 | 95% |
| COc1ccc(NC(=O)NNC(=O)CCc2ccc(O)c(O)c2)cc1OC | 86% |
| O=C(CSc1nc2ccccc2c(=O)[nH]1)c1ccc(O)c(O)c1 | 79% |
| O=S(=O)(Nn1cnnc1)c1ccccc1 | 2% (inactive) |
| Cc1nc2ccccn2c1C(=O)NNC(=O)Nc1ccccc1 | 53% |

| Structure (SMILES) | inhibition |
| --- | --- |
| COc1cc([N+](=O)[O-])ccc1NC(=O)Nn1cnnc1 | 0% (inactive) |
| COc1cc(Br)cc(/C=N/c2ncn[nH]2)c1O | 0% (inactive) |
| O=C(O)c1ccc(O)c(O)c1 | 94% |
| O=c1[nH]c(CSc2ncn[nH]2)nc2ccccc12 | 15% (inactive) |
| O=C(CSc1ncn[nH]1)Nc1nc(-c2ccccc2)ns1 | 12% (inactive) |
| Oc1cc(O)c2c(c1)O[C@H](c1ccc(O)c(O)c1)[C@H](O)C2 | 89% |
| S=C(Nc1cc(Cl)ccc1Cl)Nn1cnnc1 | 20% (inactive) |
| CC1(C)CC(=O)c2c(oc3cc(O)c(O)cc23)C1 | 85% |
| O=C(O)CSc1ncn[nH]1 | 66% |
| O=C(CSc1nn(-c2ccccc2)c(=S)s1)Nn1cnnc1 | 9% (inactive) |
| CCOC(=O)C1=C(CS(=O)(=O)c2ccc(F)cc2)NC(=O)NC1c1ccc(O)c(O)c1 (stereo not given) | 90% |
| Br/C(C=Nn1cnnc1)=C\c1ccccc1 | 14% (inactive) |
| O=C(Nn1cnnc1)c1ccccc1-c1ccccc1 | 10% (inactive) |
| CCN(CC)S(=O)(=O)c1ccc(C(=O)Nn2cnnc2)cc1 | 31% (inactive) |
| O=C(Nc1cccc(Cl)c1Cl)Nn1cnnc1 | 26% (inactive) |
| COC(=O)CN(n1cnnc1)S(=O)(=O)c1ccccc1 | 0% (inactive) |
| O=[N+]([O-])c1cc([N+](=O)[O-])c2cccnc2c1Oc1ccccc1O | 85% |
| CN1CCc2cccc3c2[C@@H]1Cc1ccc(O)c(O)c1-3 | 84% |
| COC(=O)CN(n1cnnc1)S(=O)(=O)c1ccc(C)cc1 | 6% (inactive) |
| CC1(C)CC2(CC(c3ccccc3F)c3ccc(O)c(O)c3O2)NC(=S)N1 (stereo not given) | 89% |

Source: PubChem BioAssay AID492975 (The Scripps Research Institute Molecular Screening Center, 2010)
